In the library only some 2.2% were active in any assay of this set; here they are far more common.
MT stabilizer – stabilizes microtubules in HeLa cells; AID 2205; hit rate 0.83% among 200,000; % tubulin-high responders, % at 10 µM; HeLa tubulin immunostaining HCS, 24 h; share of cells brighter than vehicle mean+2SD;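 active = plate Z-score above 3 for both tubulin-high and condensed-nucleus cell shares, with cell loss under 80%, at 10 µM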;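 note: anti alpha tubulin signal scored within the nucleus-defined area of each cell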
BaF3 tox – reduces parental Ba/F3 cell viability, JAK2V617F counter-screen. CellTiter-Glo ATP luminescence. inhibition, % at 5.6 µM. hit rate 1.1% among 220,000. AID 1486;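 active = inhibition above a per-campaign cutoff, the mean inhibition of all tested compounds plus 3 SD, cut at about 27% in these data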
IEC-6 tox – IEC-6 cytotoxicity, counter-screen for KLF5 inhibitors. luminescence viability. inhibition, % at 5 µM. hit rate 0.78% among 290,000. AID 1825; in the data active = inhibition above about 22%
APP transl inh – APP translation inhibition; SH-SY5Y APP 5'UTR-luciferase reporter, luminescence; inhibition, % at 2 µM; hit rate 0.82% among 190,000; AID 1285;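 active = inhibition above a set limit, derived from the sample mean plus 3 SD, cut at about 45% in these data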
bCat nuc transl – modulators of beta-catenin nuclear translocation; HeLa beta-catenin nuclear translocation, immunofluorescence imaging; AID 1665; nuclear translocation activity, % at 5 µM; hit rate 0.3% among 190,000;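 active = nuclear translocation activity above 50% at 5 µM, with a well cell count of 50 or more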;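 note: per-cell ratio of nuclear to cytoplasmic median beta-catenin stain intensity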
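test system = HeLa cells, endogenous beta-catenin | dosing = single 5 µM dose plus 0.02–20 µM confirmation series | times = compound treatment 24 h, 37°C, 5% CO2 | technique = beta-catenin immunofluorescence imaging with DAPI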
Ba/F3 V617F tox – lowers viability of Ba/F3 cells expressing EpoR and JAK2V617F. ATP luminescence. inhibition, % at 5.6 µM. hit rate 1.1% among 220,000. AID 1446;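 active = inhibition above the campaign mean plus 3 SD over all tested compounds, cut at about 24% in these data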;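 note: cytokine-independent growth of Ba/F3 cells driven by EpoR plus mutant JAK2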
Numbers stand for hits; n = inactive; x = no result shown.

SMILES	MT stabilizer	BaF3 tox	IEC-6 tox	APP transl inh	bCat nuc transl	Ba/F3 V617F tox
O=S(=O)(NCc1ccncc1)c1ccc(Br)s1	n	62	n	n	x	47
C=C(C)CSc1nc2ccccc2[nH]1	n	89	n	n	n	n
CC(=O)NCCC(=O)Nc1cc(S(=O)(=O)N2CCOCC2)ccc1Oc1ccccc1	x	x	n	x	x	x
CCOc1ccccc1CN1CCN(Cc2ccc(C)o2)CC1CCO (centres undefined)	n	n	n	n	n	n
Cc1cc(C)nc(NC(=O)CSc2nn(-c3ccccc3)c(=S)s2)n1	x	n	n	x	n	n
CCOc1ccccc1CN(Cc1ccco1)S(=O)(=O)c1ccc(-n2cnnn2)c(OC)c1	41	n	n	n	n	n
Cc1ccc2c(c1)S/C(=C\c1cccc[n+]1C)N2CCO	x	x	n	x	x	x
CCC(C(=O)c1ccccc1)N(C(=O)c1ccccc1Cl)N1C(=O)C2C3C=CC(C3)C2C1=O (centres undefined)	n	95	n	n	x	n
CC(O)CN1CCN(C(=O)CN2C(=O)NC(c3ccccc3)(c3ccccc3)C2=O)CC1 (centres undefined)	x	x	n	x	x	x
COc1ccc(CNC(=O)CN(c2ccc(C(C)C)cc2)S(=O)(=O)c2c(C)noc2C)cc1	x	x	n	x	x	x
COc1ccc(O)c(/C=N/NC(=S)Nc2cccc(S(=O)(=O)N(C)C)c2)c1	n	n	n	60	n	n
COc1ccc(N2C(=O)CC(Sc3nnc(-c4ccccc4)o3)C2=O)cc1 (centres undefined)	n	n	n	46	n	n
CC(C)(C)NC(=O)C(c1ccncc1)N(C(=O)Cn1nnc(-c2ccc(F)cc2)n1)c1ccc(F)cc1 (centres undefined)	n	81	n	n	n	n
C=CCN1C(=Nc2cccnc2)SCC1(O)c1ccc(C)cc1 (centres undefined)	n	33	n	n	n	n
CC1=NNC(=O)C1CC(=O)N/N=C(\C)c1ccco1 (centres undefined)	n	n	n	n	n	n
Cc1cc(C(=O)Nc2sc3c(c2C#N)CCCC3)no1	18.1	n	n	n	n	n
CC(=O)Nc1ccc(NC(=O)/C(Cl)=C/c2ccccc2)cc1	n	93	n	n	n	n
CN(C)c1nc(N(C)C)nc(N(C#N)CCOc2ccccc2)n1	n	n	n	n	n	n
Cc1c(CCOC(=O)CC23CC4CC(CC(C4)C2)C3)sc[n+]1Cc1ccccc1	n	41	n	n	n	29
Cc1cc(C)cc(NC(=S)NCCN(C2CCCCC2)C2CCCC2)c1	n	72	n	n	n	n
COc1ccc(Cl)cc1C(=O)Nn1cnnc1	x	x	n	x	x	x
COc1ccc(S(=O)(=O)Nc2cccc(-c3ccc4nncn4n3)c2)cc1F	30	79	59	63	n	81
Cc1ccc(CNCC(O)(c2ccccc2)c2ccc(Cl)cc2)cc1 (centres undefined)	n	29	n	n	n	n
Cc1cc(C)c2nc(N3CCCC(C(=O)NC4CCCC4)C3)sc2c1 (centres undefined)	x	x	n	x	x	x
Clc1ccc2noc(-c3ccccc3)c2c1	n	n	n	47	n	n
SMILES	MT stabilizer	BaF3 tox	IEC-6 tox	APP transl inh	bCat nuc transl	Ba/F3 V617F tox
Cc1ccc(C(=O)OCC(=O)N(CC(C)C)c2c(N)n(Cc3ccccc3)c(=O)[nH]c2=O)s1	x	x	n	x	x	x
Cc1cc(C)cc(C(=O)Nc2ccncc2)c1	x	x	n	x	x	x
Nc1cc[n+](CC(=O)c2ccc3c(c2)OCCO3)cc1	n	71	n	n	x	90
N#Cc1ccccc1OCC(=O)OCCCOC(=O)COc1ccccc1C#N	x	x	n	x	x	x
CC[n+]1c(/C=C/Nc2ccccc2)oc2ccccc21	n	n	n	n	n	n
Nc1cc(Cl)ccc1N1CCCCCC1	n	56	n	n	n	42
Cc1ccc2c(c1)nnn2C1CCN(S(=O)(=O)c2ccc(C(=O)N3C(C)CCCC3C)cc2)CC1 (centres undefined)	n	58	n	n	n	51
COc1ccc(S(=O)(=O)N(CC(=O)NCc2ccncc2)c2cc(C)cc(C)c2)cc1OC	x	x	n	x	x	x
CCn1c(C)cc(/C=C2/NC(=O)N(c3ccccc3)C2=O)c1C	n	n	n	n	n	40
COc1ccc(N(Cc2cc(=O)[nH]c3ccccc23)C(=O)CCl)cc1	x	x	n	x	x	x
CNC(=S)N1N=C(c2cccs2)CC1c1ccc(F)cc1 (centres undefined)	x	x	n	x	x	x
CC1CCc2c(sc3nc(C(C)(C)C)nc(N4CCN(C(=O)CCl)CC4)c23)C1 (centres undefined)	x	x	n	x	x	x
Cc1cc(C)c2[nH]c(=O)c(CN(CC3CCCO3)C(=S)Nc3ccccc3)cc2c1 (centres undefined)	n	n	n	x	n	n
Cc1cccc(N(Cc2ccccc2)C(=O)c2ccccc2S(C)(=O)=O)c1	x	x	n	x	x	x
Cc1cc(C)c2nc(NC(=O)[C@@H](NC(=O)c3cccc(S(=O)(=O)N4CCOCC4)c3)C(C)C)sc2c1	n	n	n	n	x	n
CC(=O)N1CCN(C(=O)C(Cc2c[nH]c3ccccc23)NC(=O)c2ccccc2Cl)CC1 (centres undefined)	x	x	n	x	x	x
Cc1ccc(S(=O)(=O)N2CCCC2)cc1C(=O)N1CCN(Cc2ccccc2)CC1	x	x	n	x	x	x
CC(C)(C)c1cc(C(=O)N/N=C/c2ccccc2O)n(-c2ccccc2)n1	n	n	n	66	n	n
CCOc1ccc(CNS(=O)(=O)c2cccs2)cc1OCC	x	x	n	x	x	x
Cc1cc(C)cc(Cn2ncc(Cl)c(Cl)c2=O)c1	n	n	n	58	n	n
Cc1ccc(S(=O)(=O)Nc2ccc(O)c(Sc3ncn[nH]3)c2)cc1	n	n	n	n	n	n
O=C(Cc1ccc(Cl)cc1)Nc1ccc(-c2cc3ccccc3oc2=O)c(Cl)c1	n	65	48	86	102	56
CC(C)(C)c1cc(C(=O)N/N=C/c2ccc(F)cc2)n(-c2ccccc2)n1	n	n	n	n	n	n
C=CCSc1nc(=O)n2ccc(C)cc2n1	n	n	n	n	x	n
CN(c1ccccc1)S(=O)(=O)c1ccc(Cl)c(C(=O)Nc2ccc(-c3nc4ccccc4[nH]3)cc2)c1	17	n	n	n	n	n
SMILES	MT stabilizer	BaF3 tox	IEC-6 tox	APP transl inh	bCat nuc transl	Ba/F3 V617F tox
COc1ccc(/C(C)=N/NC(=O)c2nnn(-c3nonc3N)c2CN(C)c2ccccc2)cc1	x	x	n	x	x	x
N#C/C(C(=O)Nc1ccc(Cl)cc1)=C(/S)Nc1ccccc1	x	x	n	x	x	x
Cc1cc(NC(c2cccnc2)c2ccc3cccnc3c2O)no1 (centres undefined)	n	n	n	54	n	n
Cc1c(Cl)sn(-c2ccc(Cl)cc2)c1=O	n	n	n	92	n	n
Cc1cc(C(=O)Nc2sc3c(c2C#N)CCC3)no1	n	n	n	n	x	n
O=C(NC(=S)Nc1cc(-c2nc3ccccc3[nH]2)ccc1Cl)c1ccc2c(c1)OCO2	14.1	n	n	n	n	n
COc1ccc(NC(=O)c2ccc(F)cc2)cc1S(=O)(=O)Nc1cc(C)ccc1Br	16	n	n	n	n	n
CCOCc1c(C(=O)NC2=Nc3ccccc3NC(CC)=C2C(=O)OCC)oc2ccccc12	20	n	n	n	n	n
Cc1ccc(S(=O)(=O)N2c3ccccc3CC2C)cc1 (centres undefined)	13	n	n	n	n	n

Screens (PubChem BioAssay)
